Laboratory results: ChEMBL document CHEMBL1146375, “Synthetic studies on novel benzimidazolopeptides with antimicrobial, cytotoxic and anthelmintic potential” (2007)
Converted amounts (≈) assume the structure as drawn.

Columns and labels:
[1] = Growth inhibition of DLA cells after 3 hrs; type: functional; settings: Mus musculus
Method in brief: (§1)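 DLA and EAC cells passaged intraperitoneally in albino mice, harvested after 15–20 days and adjusted to 1 × 10⁶ cells/mL. Dilutions in Dulbecco's medium (500–31.25, some down to 3.91 µg/mL; 5-FU reference) mixed 1:1 with cells and held 3 h at 37 °C. Trypan blue exclusion gave % growth inhibition; CTC50 by graphical extrapolation.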

[2] = Growth inhibition of DLA cells at 31.25 ug/mL after 3 hrs; type: functional; settings: Mus musculus; method in brief: as §1
Microsporum audouinii [3] = test: Antifungal activity against Microsporum audouinii MUCC 545 after 48 hrs by tube dilution method; type: functional
Method in brief: (§2)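 Tube dilution MIC as for bacteria (seven concentrations, 200–3.1 […]), with DMSO in place of DMF. Tubes inoculated with fungal culture and incubated 48 h at 37 °C. MIC read from presence or absence of growth.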

Microsporum audouinii [4] = test: Antifungal activity against Microsporum audouinii MUCC 545 after 48 hrs by disc diffusion method; type: functional
Method in brief: (§3)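 Agar well diffusion on plates inoculated with spore suspension in normal saline from cultures on Sabouraud's broth. Wells punched and loaded with test samples or griseofulvin at 10 mg mL^-1, with DMSO as negative control. Incubated 48 h at 37 °C.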

Staphylococcus aureus [5] = test: Antibacterial activity against Staphylococcus aureus NCIM 2079 after 18 hrs by disc diffusion method; type: functional
Method in brief: (§4)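 Modified Kirby-Bauer disc diffusion. Plates inoculated with spore suspension (about 6 × 10⁴ spores mL^-1). Sterile 6 mm paper discs carried test samples at 10 mg mL^-1; ciprofloxacin disc as reference, DMF disc as negative control. Plates held 18 h at 37 °C. Inhibition zone diameters (mm) averaged over triplicate sets.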

Pontoscolex corethrurus [6] = test: Anthelmintic activity against Pontoscolex corethrurus ICARBC 408 assessed as mean death time; type: functional
Method in brief: (§5)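 Earthworms exposed to test suspensions at 2 mg mL−1, prepared by triturating compound with Tween 80 (0.5%) and distilled water, stirring 30 min, then diluting to 0.2% w/v. Mebendazole suspension was made the same way. Death was confirmed by moving worms into 50 °C warm water and looking for movement. Mean death time (min) taken from triplicate sets.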

Eudrilus [7] = test: Anthelmintic activity against Eudrilus sp. assessed as mean death time; type: functional; method in brief: as §5
Pseudomonas aeruginosa [8] = test: Antibacterial activity against Pseudomonas aeruginosa NCIM 2034 after 18 hrs by tube dilution method; type: functional; settings: NCIM 2034, 18 h
Method in brief: (§6)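 Tube dilution MIC. Stock diluted in sterile broth to seven concentrations from 200 to 3.1 […]. Each tube inoculated with one loopful of test bacterium and incubated 18 h at 37 °C. MIC read from presence or absence of growth.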

[9] = Growth inhibition of DLA cells at 500 ug/mL after 3 hrs; type: functional; settings: Mus musculus; method in brief: as §1
[10] = Growth inhibition of EAC cells at 250 ug/mL after 3 hrs; type: functional; settings: Mus musculus, Ehrlich; method in brief: as §1
Bacillus subtilis [11] = test: Antibacterial activity against Bacillus subtilis NCIM 2063 after 18 hrs by tube dilution method; type: functional; settings: NCIM 2063, 18 h; method in brief: as §6
[12] = Growth inhibition of DLA cells at 125 ug/mL after 3 hrs; type: functional; settings: Mus musculus; method in brief: as §1
[13] = Growth inhibition of EAC cells at 125 ug/mL after 3 hrs; type: functional; settings: Mus musculus, Ehrlich; method in brief: as §1
[14] = Growth inhibition of DLA cells at 62.5 ug/mL after 3 hrs; type: functional; settings: Mus musculus; method in brief: as §1
Pseudomonas aeruginosa [15] = test: Antibacterial activity against Pseudomonas aeruginosa NCIM 2034 after 18 hrs by disc diffusion method; type: functional; method in brief: as §4
Pontoscolex corethrurus [16] = test: Anthelmintic activity against Pontoscolex corethrurus ICARBC 408 assessed as mean paralyzing time; type: functional
Method in brief: (§7)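 Earthworms exposed to test suspensions at 2 mg mL^-1 (0.2% w/v), made by triturating compound with Tween 80 (0.5%) and distilled water, then mechanically stirred 30 min. Mebendazole suspension prepared alike as reference. Paralysis and death times recorded; death confirmed by no movement in 50 °C water. Means from triplicate sets.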

Trichophyton benhamiae [17] = test: Antifungal activity against Trichophyton mentagrophytes MUCC 665 after 48 hrs by tube dilution method; type: functional, Arthroderma benhamiae; method in brief: as §2
Bacillus subtilis [18] = test: Antibacterial activity against Bacillus subtilis NCIM 2063 after 18 hrs by disc diffusion method; type: functional; method in brief: as §4
Aspergillus niger = test: Antifungal activity against Aspergillus niger MUCC 177 after 48 hrs by disc diffusion method; type: functional; method in brief: as §3
[19] = Growth inhibition of EAC cells at 62.5 ug/mL after 3 hrs; type: functional; settings: Mus musculus, Ehrlich; method in brief: as §1
Candida albicans [20] = test: Antifungal activity against Candida albicans MUCC 29 after 48 hrs by disc diffusion method; type: functional; method in brief: as §3
[21] = Growth inhibition of DLA cells at 250 ug/mL after 3 hrs; type: functional; settings: Mus musculus; method in brief: as §1
Escherichia coli [22] = test: Antibacterial activity against Escherichia coli NCIM 2065 after 18 hrs by tube dilution method; type: functional; settings: NCIM 2065, 18 h
[23] = Anthelmintic activity against Megascoplex konkanensis ICARBC 211 assessed as mean death time; type: functional; method in brief: as §7
[24] = Growth inhibition of EAC cells at 31.25 ug/mL after 3 hrs; type: functional; settings: Mus musculus, Ehrlich; method in brief: as §1
[25] = Growth inhibition of EAC cells at 500 ug/mL after 3 hrs; type: functional; settings: Mus musculus, Ehrlich; method in brief: as §1
Trichophyton benhamiae [26] = test: Antifungal activity against Trichophyton mentagrophytes MUCC 665 after 48 hrs by disc diffusion method; type: functional, Arthroderma benhamiae; method in brief: as §3
[27] = Anthelmintic activity against Megascoplex konkanensis ICARBC 211 assessed as mean paralyzing time; type: functional; method in brief: as §7
Escherichia coli [28] = test: Antibacterial activity against Escherichia coli NCIM 2065 after 18 hrs by disc diffusion method; type: functional; method in brief: as §4
[29] = Growth inhibition of EAC cells after 3 hrs; type: functional; settings: Mus musculus, Ehrlich; method in brief: as §1
Eudrilus [30] = test: Anthelmintic activity against Eudrilus sp. assessed as mean paralyzing time; type: functional; method in brief: as §7
Staphylococcus aureus [31] = test: Antibacterial activity against Staphylococcus aureus NCIM 2079 after 18 hrs by tube dilution method; type: functional; settings: NCIM 2079, 18 h; method in brief: as §6
Candida albicans [32] = test: Antifungal activity against Candida albicans MUCC 29 after 48 hrs by tube dilution method; type: functional; method in brief: as §2

SMILES	CC50 [1]	inhibition at 31.25 µg/mL [2]	MIC (Microsporum audouinii [3])	inhibition zone (IZ) (Microsporum audouinii [4])	inhibition zone (IZ) (Staphylococcus aureus [5])	Time (Pontoscolex corethrurus [6])	Time (Eudrilus [7])	MIC (Pseudomonas aeruginosa [8])	inhibition at 500 µg/mL [9]	inhibition at 250 µg/mL [10]	MIC (Bacillus subtilis [11])	inhibition at 125 µg/mL [12]	inhibition at 125 µg/mL [13]	inhibition at 62.5 µg/mL [14]	inhibition zone (IZ) (Pseudomonas aeruginosa [15])	Time (Pontoscolex corethrurus [16])	MIC (Trichophyton benhamiae [17])	inhibition zone (IZ) (Bacillus subtilis [18])	inhibition zone (IZ) (Aspergillus niger)	inhibition at 62.5 µg/mL [19]	also measured
C[C@H](NC(=O)[C@@H]1CCCN1C(=O)c1cc(-c2nc3ccc([N+](=O)[O-])cc3[nH]2)ccc1O)C(=O)O	> 1070 µM	7.89%	6 µg/mL (≈ 12.8 µM)	12 mm	9 mm	43.55 min	35.69 min	6 µg/mL (≈ 12.8 µM)	34.2%	17.9%	12.5 µg/mL (≈ 26.7 µM)	21%	14.3%	18.4%	28 mm	31.9 min	6 µg/mL (≈ 12.8 µM)	13 mm	16 mm	7.14%	inhibition zone (IZ) (Candida albicans [20]): 22 mm; inhibition at 250 µg/mL [21]: 26.3%; MIC (Escherichia coli [22]): 12.5 µg/mL (≈ 26.7 µM); TIME [23]: 0.585 h; inhibition at 31.25 µg/mL [24]: 7.14%; inhibition at 500 µg/mL [25]: 25%; inhibition zone (IZ) (Trichophyton benhamiae [26]): 17 mm; TIME [27]: 0.436 h; inhibition zone (IZ) (Escherichia coli [28]): 18 mm; CC50 [29]: > 1070 µM; Time (Eudrilus [30]): 27.12 min; MIC (Staphylococcus aureus [31]): 25 µg/mL (≈ 53.5 µM); MIC (Candida albicans [32]): 6 µg/mL (≈ 12.8 µM)
Cc1cc2nc(-c3c(I)cc(C(=O)N[C@@H](Cc4cnc[nH]4)C(=O)N4CCC[C@H]4C(=O)O)cc3I)[nH]c2cc1C	583 µM	13.2%	25 µg/mL (≈ 33.2 µM)	10 mm	13 mm	29.33 min	23.86 min	6 µg/mL (≈ 7.98 µM)	52.6%	28.6%	6 µg/mL (≈ 7.98 µM)	34.2%	10.7%	28.9%	27 mm	17.38 min	6 µg/mL (≈ 7.98 µM)	16 mm	14 mm	10.7%	inhibition zone (IZ) (Candida albicans [20]): 25 mm; inhibition at 250 µg/mL [21]: 42.1%; MIC (Escherichia coli [22]): 12.5 µg/mL (≈ 16.6 µM); TIME [23]: 0.373 h; inhibition at 31.25 µg/mL [24]: 7.14%; inhibition at 500 µg/mL [25]: 35.7%; inhibition zone (IZ) (Trichophyton benhamiae [26]): 13 mm; TIME [27]: 0.228 h; inhibition zone (IZ) (Escherichia coli [28]): 18 mm; CC50 [29]: > 665 µM; Time (Eudrilus [30]): 13.37 min; MIC (Staphylococcus aureus [31]): 12.5 µg/mL (≈ 16.6 µM); MIC (Candida albicans [32]): 6 µg/mL (≈ 7.98 µM)
COC(=O)[C@H](CCCNC(=N)N[N+](=O)[O-])NC(=O)[C@@H]1CCCN1C(=O)c1cc(I)c(-c2nc3cc(C)c(C)cc3[nH]2)c(I)c1	114 µM	15.8%	25 µg/mL (≈ 30.1 µM)	10 mm	12 mm	34.45 min	30.02 min	6 µg/mL (≈ 7.23 µM)	84.2%	100%	6 µg/mL (≈ 7.23 µM)	52.6%	100%	28.9%	27 mm	22.77 min	6 µg/mL (≈ 7.23 µM)	17 mm	14 mm	35.7%	inhibition zone (IZ) (Candida albicans [20]): 23 mm; inhibition at 250 µg/mL [21]: 68.4%; MIC (Escherichia coli [22]): 12.5 µg/mL (≈ 15.1 µM); TIME [23]: 0.439 h; inhibition at 31.25 µg/mL [24]: 21.4%; inhibition at 500 µg/mL [25]: 100%; inhibition zone (IZ) (Trichophyton benhamiae [26]): 12 mm; TIME [27]: 0.299 h; inhibition zone (IZ) (Escherichia coli [28]): 18 mm; CC50 [29]: 84.3 µM; Time (Eudrilus [30]): 19.43 min; MIC (Staphylococcus aureus [31]): 12.5 µg/mL (≈ 15.1 µM); MIC (Candida albicans [32]): 6 µg/mL (≈ 7.23 µM)
